≈ marks a conversion by molar mass, not a printed value. Where “and” joins values, the source holds several entries; their conditions need not be identical. Identical values can stand only once.
Key:
[1] = target: Chitin synthase 1 (Candida albicans, UniProt P23316); experiment: Inhibitory of Candida albicans chitin synthase 1
[2] = system: Candida albicans; experiment: In vitro antifungal activity against Candida albicans CY 1002; format: functional, organism-based
[3] = system: Mus musculus; experiment: In vivo antifungal activity was evaluated in target organ kidney assay (TOKA) in mice infected with Candida albicans CY 10025 X 10e5 cell after intravenous administration of compound at 5 mg/kg; format: functional
How it was run: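 Systemic candidiasis in mice, target organ kidney assay: infection with 5 × 10^5 cells/mouse, compound given iv at 0, 2 and 4 h post-infection in 5% DMSO-5% PEG300-30% HPCD. Kidney CFU counted; T/C = treated CFU/control CFU × 100.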

[4] = system: Cryptococcus neoformans; experiment: In vitro antifungal activity of compound was tested against Cryptococcus neoformans CY 1057
[5] = system: Aspergillus fumigatus; experiment: In vitro antifungal activity of compound was tested against Aspergillus fumigatus CF1003
[6] = system: Candida tropicalis; experiment: In vitro antifungal activity of compound was tested against Candida tropicalis CY 1038; format: functional, organism-based
[7] = system: Candida albicans; experiment: In vitro antifungal activity against Candida albicans CY 1003; format: functional, organism-based
[8] = system: Candida parapsilosis; experiment: In vitro antifungal activity of compound was tested against Candida parapsilosis CY 1028; format: functional, organism-based; conditions: Lodderomyces parapsilosis
[9] = system: Pichia kudriavzevii; experiment: In vitro antifungal activity against Candida krusei CY 1191; format: functional, organism-based
[10] = system: Candida albicans; experiment: In vitro antifungal activity against Candida albicans CY 3003; format: functional, organism-based
[11] = system: Nakaseomyces glabratus; experiment: In vitro antifungal activity against Candida glabrata CY 1014; format: functional, organism-based
[12] = system: Cryptococcus neoformans; experiment: In vitro antifungal activity of compound was tested against Cryptococcus neoformans CY 1059
[13] = system: Candida albicans; experiment: In vitro antifungal activity against Candida albicans CY 1124; format: functional, organism-based
[14] = system: Candida albicans; experiment: In vitro antifungal activity against […] CY 1057; format: functional, organism-based
[15] = system: Candida albicans; experiment: In vitro antifungal activity against Aspergillus fumigatus CF 1003; format: functional, organism-based
[16] = system: Mus musculus; experiment: In vivo antifungal activity was evaluated in target organ kidney assay (TOKA) in mice infected with Candida albicans CY 10025 X 10e5 cell after intravenous administration of compound at 1 mg/kg; format: functional
How it was run: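 Systemic candidiasis in mice, infected with C. albicans CY1002 at 5 × 10^5 cells/mouse. Dosed iv at 0, 2 and 4 h after infection: 5 mg/kg in 5% DMSO 5% PEG300-30% HPCD, comparator azole at 1 mg/kg. Kidney CFU counted; T/C = treated CFU/control CFU × 100.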

Chain of Chitin synthase 1 (P23316 whole entry): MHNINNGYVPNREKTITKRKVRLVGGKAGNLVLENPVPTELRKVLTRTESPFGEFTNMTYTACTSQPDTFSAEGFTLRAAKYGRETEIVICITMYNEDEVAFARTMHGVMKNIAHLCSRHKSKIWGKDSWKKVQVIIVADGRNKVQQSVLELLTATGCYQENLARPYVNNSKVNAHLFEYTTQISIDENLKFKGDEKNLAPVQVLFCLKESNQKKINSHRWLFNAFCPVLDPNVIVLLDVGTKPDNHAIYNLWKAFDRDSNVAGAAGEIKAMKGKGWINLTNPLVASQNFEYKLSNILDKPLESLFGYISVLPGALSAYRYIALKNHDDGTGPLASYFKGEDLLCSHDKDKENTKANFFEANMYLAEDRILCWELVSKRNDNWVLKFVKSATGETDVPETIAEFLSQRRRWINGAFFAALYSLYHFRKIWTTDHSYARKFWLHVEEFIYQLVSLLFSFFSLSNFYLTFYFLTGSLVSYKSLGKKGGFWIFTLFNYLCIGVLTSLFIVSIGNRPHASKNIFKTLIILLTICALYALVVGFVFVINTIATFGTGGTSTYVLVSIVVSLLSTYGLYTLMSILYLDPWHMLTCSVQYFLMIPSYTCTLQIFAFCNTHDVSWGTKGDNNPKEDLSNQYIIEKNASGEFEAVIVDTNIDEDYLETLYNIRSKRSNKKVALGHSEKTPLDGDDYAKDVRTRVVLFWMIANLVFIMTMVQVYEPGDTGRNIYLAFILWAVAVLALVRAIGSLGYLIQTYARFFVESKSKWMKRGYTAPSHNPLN

SMILES | IC50 [1] | IC50 [2] | other results
CC(C)(C)C#C/C=C/CNc1cccc2nc(O)ccc12 | 71.3 nM and 70 nM | 3.3 µg/mL (≈ 11.8 µM) | –
CCCCN(C/C=C/C#CC(C)(C)C)c1cccc2c1CCC(=O)N2 | 0.35 nM | > 200 µg/mL | –
CN(CC#CC#CC(C)(C)O)c1cccc2c1CCC(=O)N2 | 213 nM | > 200 µg/mL | –
CC(C)(C)C#C/C=C/CNc1cccc2oc(=O)ccc12 | 12000 nM | – | –
CN(CC#CC#Cc1ccccc1)c1cccc2c1CCC(=O)N2 | 13700 nM | > 200 µg/mL | –
CC(C)(C)C#C/C=C/CN(Cc1ccccc1)c1cccc2c1CCC(=O)N2 | 54 nM | > 200 µg/mL | –
CN(CC#CC#CC(C)(C)C)c1cccc2c1CC(O)C(=O)N2 (stereo not drawn) | 3 nM | 0.13 µg/mL (≈ 0.419 µM) | T/C [3]: 39%; IC50 [4]: > 200 µg/mL; IC50 [5]: 82 µg/mL (≈ 264 µM)
CCOP(=O)(OCC)OC1Cc2c(cccc2N(C)CC#CC#CC(C)(C)C)NC1=O (stereo not drawn) | 0.76 nM | 2.1 µg/mL (≈ 4.7 µM) | IC50 [4]: 0.23 µg/mL (≈ 0.515 µM); IC50 [5]: 21 µg/mL (≈ 47 µM)
COC(C)(C)C#CC#CCN(C)c1cccc2c1CCC(=O)N2 | 1030 nM | 3.5 µg/mL (≈ 11.3 µM) | –
CC(C)(C)CCCCCNc1cccc2[nH]c(=O)ccc12 | > 350000 nM | – | –
CC(C)(C)C#C/C=C/CN(c1cccc2c1CCC(=O)N2)S(C)(=O)=O | 391 nM | > 200 µg/mL | –
CN(CC#CC#CC(C)(C)C)c1cccc2c1CC(N)C(=O)N2 (stereo not drawn) | 12.3 nM | 20 µg/mL (≈ 64.6 µM) | T/C [3]: 23%; IC50 [4]: 15 µg/mL (≈ 48.5 µM); IC50 [5]: 35 µg/mL (≈ 113 µM)
CC(C)[C@@H](N)C(=O)OC1Cc2c(cccc2N(C)CC#CC#CC(C)(C)C)NC1=O (stereo partly drawn) | 14.9 nM | 1.3 µg/mL (≈ 3.17 µM) | T/C [3]: 15%; IC50 [4]: 16 µg/mL (≈ 39.1 µM); IC50 [5]: 19 µg/mL (≈ 46.4 µM)
CC(=O)Nc1cccc(NC/C=C/C#CC(C)(C)C)c1 | 1000 nM | – | –
CC(C)(C)C#C/C=C/CNCc1ccc(O)nc1 | 211000 nM | – | –
CC(C)(C)C#C/C=C/CNc1cccc2c1CCC(=O)N2 | 70.9 nM | > 200 µg/mL | –

SMILES | IC50 [1] | IC50 [2] | other results
CCC#CC#CCN(C)c1cccc2c1CCC(=O)N2 | 7.88 nM | 200 µg/mL (≈ 751 µM) | –
CC(C)N(C/C=C/C#CC(C)(C)C)c1cccc2c1CCC(=O)N2 | 1.23 nM | > 200 µg/mL | –
CN(C/C=C/C#CC(C)(C)C)c1cccc2c1CCC(=O)N2 | 2.77 nM | 0.19 µg/mL (≈ 0.641 µM) | –
CN(CCCC#CC(C)(C)C)c1cccc2c1CCC(=O)N2 | 8.95 nM | > 200 µg/mL | –
CCCCCN(C/C=C/C#CC(C)(C)C)c1cccc2c1CCC(=O)N2 | 1.1 nM | > 200 µg/mL | –
CN(CC#CC#CC(C)(C)C)c1cccc2c1CCC(=O)N2 | 0.14 nM | 0.07 µg/mL (≈ 0.238 µM) | IC50 [6]: 0.07 µg/mL (≈ 0.238 µM); IC50 [7]: 0.1 µg/mL (≈ 0.34 µM); IC50 [8]: 0.5 µg/mL (≈ 1.7 µM); T/C [3]: 34%; IC50 [9]: 0.31 µg/mL (≈ 1.05 µM); IC50 [10]: 0.09 µg/mL (≈ 0.306 µM); IC50 [11]: 0.47 µg/mL (≈ 1.6 µM); IC50 [12]: > 200 µg/mL; IC50 [13]: 0.17 µg/mL (≈ 0.577 µM); IC50 [5]: 43 µg/mL (≈ 146 µM)
CCCN(C/C=C/C#CC(C)(C)C)c1cccc2c1CCC(=O)N2 | 0.68 nM | > 200 µg/mL | –
CCN(C/C=C/C#CC(C)(C)C)c1cccc2c1CCC(=O)N2 | 0.9 nM | 0.27 µg/mL (≈ 0.87 µM) | –
Cn1c(=O)ccc2c(NC/C=C/C#CC(C)(C)C)cccc21 | 16000 nM | – | –
CN(C/C=C\C#CC(C)(C)C)c1cccc2c1CCC(=O)N2 | 13.2 nM | 95 µg/mL (≈ 320 µM) | –
CC(=O)N(C/C=C/C#CC(C)(C)C)c1cccc2c1CCC(=O)N2 | 775 nM | > 200 µg/mL | –
CC(C)(C)C#C/C=C/CNc1cccc2ncccc12 | 4500 nM | – | –
CN(Cc1ccc(C#CC(C)(C)C)cc1)c1cccc2c1CCC(=O)N2 | 7.22 nM | > 200 µg/mL | –
OC(Cn1cncn1)(Cn1cncn1)c1ccc(F)cc1F [FLUCONAZOLE] | – | 1.2 µg/mL (≈ 3.92 µM) | IC50 [14]: 3.4 µg/mL (≈ 11.1 µM); IC50 [15]: 50 µg/mL (≈ 163 µM); T/C [16]: 38%
C[C@@H]([C@H](N)C(=O)N[C@H](C(=O)O)[C@H]1O[C@@H](n2ccc(=O)[nH]c2=O)[C@H](O)[C@@H]1O)[C@H](O)c1ccc(O)cn1 [NIKKOMYCIN] | 3200 nM | 12 µg/mL (≈ 24.2 µM) | IC50 [6]: 73 µg/mL (≈ 147 µM); IC50 [7]: 81 µg/mL (≈ 163 µM); IC50 [8]: 13 µg/mL (≈ 26.2 µM); IC50 [9]: > 200 µg/mL; IC50 [10]: 7 µg/mL (≈ 14.1 µM); IC50 [11]: > 200 µg/mL; IC50 [12]: > 200 µg/mL; IC50 [13]: 15 µg/mL (≈ 30.3 µM); IC50 [5]: 11 µg/mL (≈ 22.2 µM)

— ChEMBL document CHEMBL1133216, “Synthesis and structure-activity relationships of novel fungal chitin synthase inhibitors” (Bioorg Med Chem Lett, 2000)
